Reference: ChEMBL document CHEMBL3124823, “1,2,3-Triazole-containing derivatives of rupestonic acid: click-chemical synthesis and antiviral activities against influenza viruses” (Eur J Med Chem, 2014)
Values after ≈ are worked out from the molar mass of the structure shown.

Key:
Influenza B virus [1] = assay: Ratio of ribavirin IC50 to compound IC50 for Influenza B virus jifang/13/97 infected in MDCK cells; type: functional
[2] = Selectivity index, ratio of TC50 for MDCK cells to IC50 for Influenza B virus jifang/13/97; type: toxicity, cell-based; details: dog, read-out: Selectivity Index
In short: (§1)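 Selectivity index = TC50 (MDCK, 48 h visual cytotoxicity) / IC50 from the 40 h CPE-inhibition assay for the given strain.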

Influenza B virus [3] = assay: Antiviral activity against Influenza B virus jifang/13/97 infected in MDCK cells assessed as inhibition of virus-induced cytopathicity after 40 hrs; type: functional, organism-based; details: jifang/13/97, MDCK
In short: (§2)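 CPE reduction in MDCK cells: cells grown 24 h at 37 °C, 5% CO2, then infected and held 2 h at 37 °C before the inoculum was removed. Threefold serial drug dilutions (8 levels from 20 mg/mL DMSO stocks) were added and incubated 40 h at 37 °C. CPE inhibition was scored against cell and virus controls to give IC50. Ribavirin and oseltamivir were the controls.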

[4] = Selectivity index, ratio of TC50 for MDCK cells to IC50 for Influenza A virus A/hanfang/359/95(H3N2); type: toxicity, cell-based; details: dog, read-out: Selectivity Index; in short: as §1
Influenza A virus [5] = assay: Antiviral activity against Influenza A virus A/hanfang/359/95(H3N2) infected in MDCK cells assessed as inhibition of virus-induced cytopathicity after 40 hrs; type: functional, organism-based; in short: as §2
[6] = Selectivity index, ratio of TC50 for MDCK cells to IC50 for Influenza A virus (A/Tianjinjinnan/15/2009/H1N1); type: toxicity, cell-based; details: dog, read-out: Selectivity Index; in short: as §1
Influenza A virus [7] = assay: Antiviral activity against Influenza A virus (A/FM/1/1947(H1N1)) infected in MDCK cells assessed as inhibition of virus-induced cytopathicity after 40 hrs; type: functional, organism-based; details: A/Fort Monmouth/1/1947(H1N1); in short: as §2
[8] = Cytotoxicity against MDCK cells after 48 hrs; type: cell-based, Canis lupus familiaris; details: dog, read-out: TC50
In short: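 MDCK cells seeded at 25000 per well and cultured 24 h at 37 °C, 5% CO2. Threefold dilutions were added to the monolayer and culture continued 48 h. Cytopathic changes were recorded by observation, and TC50 was calculated by the Reed & Muench method.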

[9] = Selectivity index, ratio of TC50 for MDCK cells to IC50 for Influenza A virus (A/FM/1/1947(H1N1)); type: toxicity, cell-based; details: dog, read-out: Selectivity Index; in short: as §1
Influenza B virus [10] = assay: Antiviral activity against Influenza B virus jifang/13/97 infected in MDCK cells assessed as inhibition of plaque formation after 3 to 4 days by crystal violet staining-based assay; type: functional, organism-based; details: jifang/13/97, MDCK
In short: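 Plaque reduction: MDCK monolayers in 12-well plates were PBS-washed and infected with influenza B in trypsin-free maintenance medium for 2 h at 37 °C, 5% CO2. Inoculum was removed and the cells washed three times. A 1.5% agarose/MEM overlay with trypsin (2 μg/ml) and drug was added. After 3-4 days, crystal violet (0.5%) plaque counts against no-drug wells gave IC50 by Reed & Muench. Ribavirin was the control.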

Structure (SMILES) | Ratio IC50 (Influenza B virus [1]) | selectivity ratio [2] | IC50 (Influenza B virus [3]) | selectivity ratio [4] | IC50 (Influenza A virus [5]) | selectivity ratio [6] | IC50 (Influenza A virus [7]) | CC50 at 48 h [8] | selectivity ratio [9] | IC50 (Influenza B virus [10])
C=C(C(=O)NCc1cn(Cc2ccc(Cl)c(Cl)c2)nn1)[C@@H]1CC[C@H](C)[C@@H]2CC(=O)C(C)=C2C1 | >4 | 9.9 | 6.79 µg/mL (≈ 13.9 µM) | 4.1 | 17.5 µg/mL (≈ 35.9 µM) | 3 | ≥ 17.2 µg/mL | 66.7 µg/mL (≈ 137 µM) |  | 
C=C(C(=O)OCc1cn(Cc2cccc(C)c2)nn1)[C@@H]1CC[C@H](C)[C@@H]2CC(=O)C(C)=C2C1 |  | ≥ 4 | ≥ 9.54 µg/mL |  | > 22.2 µg/mL | 1.98 | 12.3 µg/mL (≈ 28.4 µM) | 38.5 µg/mL (≈ 88.8 µM) | 3.76 | 
NC(=O)c1ncn([C@@H]2O[C@H](CO)[C@@H](O)[C@H]2O)n1 [RIBAVIRIN] |  | 206 | 7.84 µg/mL (≈ 32.1 µM) | 213 | 5.59 µg/mL (≈ 22.9 µM) | 185 | 1.92 µg/mL (≈ 7.86 µM) |  | 820 | 3.27 µg/mL (≈ 13.4 µM)
C=C(C(=O)OCc1cn(Cc2ccc(OC)cc2)nn1)[C@@H]1CC[C@H](C)[C@@H]2CC(=O)C(C)=C2C1 |  | ≥ 2.1 | ≥ 22.2 µg/mL |  | > 22.2 µg/mL | 2.08 | 19.7 µg/mL (≈ 43.9 µM) | 46.2 µg/mL (≈ 103 µM) | 2.68 | 
C=C(C(=O)NCc1cn(Cc2ccccc2Cl)nn1)[C@@H]1CC[C@H](C)[C@@H]2CC(=O)C(C)=C2C1 | >4 | 22.5 | 1.71 µg/mL (≈ 3.77 µM) |  | > 7.41 µg/mL |  | > 7.41 µg/mL | 38.5 µg/mL (≈ 85 µM) |  | 0.21 µg/mL (≈ 0.464 µM)
C=C(C(=O)NCc1cn(Cc2cccc(F)c2)nn1)[C@@H]1CC[C@H](C)[C@@H]2CC(=O)C(C)=C2C1 | >4 | 14.3 | 4.71 µg/mL (≈ 10.8 µM) |  | > 22.2 µg/mL |  | > 22.2 µg/mL | 66.7 µg/mL (≈ 153 µM) |  | 
C=C(C(=O)OCc1cn(Cc2ccccc2F)nn1)[C@@H]1CC[C@H](C)[C@@H]2CC(=O)C(C)=C2C1 | >4 | 29.7 | 2.26 µg/mL (≈ 5.17 µM) |  | > 22.2 µg/mL |  | > 22.2 µg/mL | 66.7 µg/mL (≈ 152 µM) |  | 0.91 µg/mL (≈ 2.08 µM)
C=C(C(=O)NCc1cn(Cc2ccc(C)cc2)nn1)[C@@H]1CC[C@H](C)[C@@H]2CC(=O)C(C)=C2C1 |  | 8.25 | 11.8 µg/mL (≈ 27.2 µM) |  | > 22.2 µg/mL |  | 17.5 µg/mL (≈ 40.5 µM) | 96.2 µg/mL (≈ 222 µM) | 5.91 | 
C=C(C(=O)NCc1cn(Cc2ccccc2)nn1)[C@@H]1CC[C@H](C)[C@@H]2CC(=O)C(C)=C2C1 |  | 12.2 | 11.3 µg/mL (≈ 27 µM) |  | > 22.2 µg/mL |  | 17.2 µg/mL (≈ 41.2 µM) | 96.2 µg/mL (≈ 230 µM) | 5.58 | 
C=C(C(=O)OCc1cn(C2CCCCC2)nn1)[C@@H]1CC[C@H](C)[C@@H]2CC(=O)C(C)=C2C1 |  | 6.5 | 18.5 µg/mL (≈ 45 µM) | ≥ 1.73 | ≥ 66.7 µg/mL | 1.98 | 66.7 µg/mL (≈ 162 µM) | 115 µg/mL (≈ 281 µM) | 1.73 | 
C=C(C(=O)NCc1cn(Cc2ccc(Cl)cc2)nn1)[C@@H]1CC[C@H](C)[C@@H]2CC(=O)C(C)=C2C1 | >4 | 8.55 | 2.09 µg/mL (≈ 4.61 µM) |  | > 2.47 µg/mL |  | > 2.47 µg/mL | 17.2 µg/mL (≈ 38.1 µM) |  | 
C=C(C(=O)OCc1cn(Cc2ccccc2Cl)nn1)[C@@H]1CC[C@H](C)[C@@H]2CC(=O)C(C)=C2C1 |  | 10.4 | 14.8 µg/mL (≈ 32.6 µM) | 3.31 | 40.2 µg/mL (≈ 88.5 µM) | 1.98 | > 66.7 µg/mL | 115 µg/mL (≈ 254 µM) |  | 
C=C(C(=O)O)[C@@H]1CC[C@H](C)[C@@H]2CC(=O)C(C)=C2C1 [PECHUELOIC ACID] |  | > 4030 | 181 µg/mL (≈ 727 µM) | 25.8 |  | > 1340 | 4650 µg/mL (≈ 18700 µM) | 248 µg/mL (≈ 999 µM) | > 111 | 
CCOC(=O)C1=C[C@@H](OC(CC)CC)[C@H](NC(C)=O)[C@@H](N)C1 [OSELTAMIVIR] |  |  |  | 1240 | 1 µg/mL (≈ 3.2 µM) |  | 2.81 µg/mL (≈ 8.99 µM) | 1260 µg/mL (≈ 4030 µM) | 448 | 
C=C(C(=O)NCc1cn(Cc2ccc(F)cc2)nn1)[C@@H]1CC[C@H](C)[C@@H]2CC(=O)C(C)=C2C1 | >4 | 43.8 | 3.92 µg/mL (≈ 8.98 µM) |  | > 66.7 µg/mL |  | ≥ 66.7 µg/mL | 116 µg/mL (≈ 265 µM) |  | 0.73 µg/mL (≈ 1.67 µM)
C=C(C(=O)NCc1cn(C2C=CCCC2)nn1)[C@@H]1CC[C@H](C)[C@@H]2CC(=O)C(C)=C2C1 (some centres undefined) |  | 7.85 | 13.4 µg/mL (≈ 32.8 µM) |  | > 22.2 µg/mL | 4.96 | 9.75 µg/mL (≈ 23.9 µM) | 96.2 µg/mL (≈ 235 µM) | 9.86 | 
C=C(C(=O)NCc1cn(Cc2cccc(Cl)c2)nn1)[C@@H]1CC[C@H](C)[C@@H]2CC(=O)C(C)=C2C1 | >4 | 3.9 | 7.41 µg/mL (≈ 16.4 µM) |  | > 7.41 µg/mL |  | > 7.41 µg/mL | 28.6 µg/mL (≈ 63.2 µM) |  | 
C=C(C(=O)NCc1cn(C2CCCCC2)nn1)[C@@H]1CC[C@H](C)[C@@H]2CC(=O)C(C)=C2C1 |  | 1.95 | 19.7 µg/mL (≈ 48.1 µM) |  | > 7.41 µg/mL | 1.73 | > 7.41 µg/mL | 38.5 µg/mL (≈ 93.7 µM) |  | 
C=C(C(=O)OCc1cn(C2C=CCCC2)nn1)[C@@H]1CC[C@H](C)[C@@H]2CC(=O)C(C)=C2C1 (some centres undefined) |  | ≥ 4.3 | ≥ 5.14 µg/mL |  | > 7.41 µg/mL |  | 2.82 µg/mL (≈ 6.89 µM) | 22.2 µg/mL (≈ 54.3 µM) | 8 | 3.28 µg/mL (≈ 8.01 µM)
C=C(C(=O)NCc1cn(Cc2cccc(OC)c2)nn1)[C@@H]1CC[C@H](C)[C@@H]2CC(=O)C(C)=C2C1 |  | 3.45 | 19.7 µg/mL (≈ 44 µM) |  | > 22.2 µg/mL |  | 12.8 µg/mL (≈ 28.6 µM) | 66.7 µg/mL (≈ 149 µM) | 5.2 | 
